pIC50: −log10 of the molar value. Values belong to the compound of their own block, whether it stands above or below them.
Assays:
Homo sapiens = organism: Homo sapiens; experiment: Selectivity index, ratio of IC50 for human recombinant MAO-A expressed in baculovirus infected BTI-TN5B1-4 cells to IC50 for human recombinant MAO-B expressed in baculovirus infected BTI-TN5B1-4 cells
Outline: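 IC50 values for hMAO-A and hMAO-B were obtained in the same p-tyramine/Amplex Red assay (15 min pre-incubation, 37 °C, 15 min fluorescence read). Each IC50 came from linear least-squares regression of % inhibition versus log molar concentration, using 4–6 concentrations giving 20–80% inhibition. Selectivity was taken as IC50(MAO-A)/IC50(MAO-B).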

[1] = biological target: T1, Amine oxidase [flavin-containing] B (Homo sapiens, UniProt P27338); experiment: Inhibition of human recombinant MAO-B expressed in baculovirus infected BTI-TN5B1-4 cells using p-tyramine as substrate assessed as reduction in H2O2 production preincubated for 15 mins followed by substrate addition measured after 15 mins by Amplex red dye based fluorescence assay; format: cell-based
T1 sequence (P27338 whole entry): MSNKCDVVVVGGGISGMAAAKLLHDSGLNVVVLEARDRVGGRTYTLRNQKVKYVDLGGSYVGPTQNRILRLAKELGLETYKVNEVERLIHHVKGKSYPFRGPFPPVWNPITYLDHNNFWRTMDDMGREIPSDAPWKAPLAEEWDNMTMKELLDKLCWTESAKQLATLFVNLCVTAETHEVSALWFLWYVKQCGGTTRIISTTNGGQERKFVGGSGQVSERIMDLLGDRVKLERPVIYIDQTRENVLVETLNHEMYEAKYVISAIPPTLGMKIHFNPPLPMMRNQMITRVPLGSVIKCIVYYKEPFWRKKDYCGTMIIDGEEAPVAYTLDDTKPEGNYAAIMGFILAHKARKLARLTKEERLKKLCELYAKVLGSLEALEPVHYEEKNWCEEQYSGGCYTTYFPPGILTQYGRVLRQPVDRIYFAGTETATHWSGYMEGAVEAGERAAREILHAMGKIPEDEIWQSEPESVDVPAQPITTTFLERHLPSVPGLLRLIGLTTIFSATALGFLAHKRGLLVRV

SH-SY5Y [2] = experiment: Cytotoxicity against human SH-SY5Y cells at 10 uM after 24 hrs by MTT assay; format: cell-based
Outline: (§1)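 SH-SY5Y neuroblastoma cells were seeded at 1.10⁶/mL and incubated overnight. Compounds in DMSO (1%) were added, with 1% DMSO-treated cells as negative control, for 24 h. MTT solution (5 mg/ml in PBS, 10%) was then added for 2 h at 37 °C, and the crystals were dissolved in DMSO. A540 was read, and viability was taken as % of negative-control absorbance.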

[3] = biological target: T2, Amine oxidase [flavin-containing] A (Homo sapiens, UniProt P21397); experiment: Inhibition of human recombinant MAO-A expressed in baculovirus infected BTI-TN5B1-4 cells using p-tyramine as substrate assessed as reduction in H2O2 production at 100 uM preincubated for 15 mins followed by substrate addition measured after 15 mins by Amplex red dye based fluorescence assay; conditions: 0.25 h
T2 sequence (P21397 whole entry): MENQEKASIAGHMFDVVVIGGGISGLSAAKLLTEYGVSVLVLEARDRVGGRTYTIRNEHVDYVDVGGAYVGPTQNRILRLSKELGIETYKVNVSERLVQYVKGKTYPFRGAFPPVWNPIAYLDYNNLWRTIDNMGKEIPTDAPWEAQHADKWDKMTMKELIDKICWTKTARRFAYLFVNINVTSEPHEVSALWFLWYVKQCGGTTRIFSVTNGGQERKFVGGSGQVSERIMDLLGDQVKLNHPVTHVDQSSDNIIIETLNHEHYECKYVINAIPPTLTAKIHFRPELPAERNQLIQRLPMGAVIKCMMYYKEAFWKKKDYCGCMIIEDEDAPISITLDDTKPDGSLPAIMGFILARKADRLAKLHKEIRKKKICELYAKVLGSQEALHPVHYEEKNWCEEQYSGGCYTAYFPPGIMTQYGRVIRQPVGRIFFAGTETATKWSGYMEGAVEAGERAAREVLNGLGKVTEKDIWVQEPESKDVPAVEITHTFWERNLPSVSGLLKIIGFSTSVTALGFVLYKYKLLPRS
Outline: (§2)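 Microsomal hMAO-A (1.1 µg protein) or hMAO-B (7.5 µg protein) from baculovirus-infected insect cells was used, with each amount adjusted to an oxidation rate of 165±2 pmol p-tyramine/min. Enzyme and test drug in 0.5M sodium phosphate pH 7.4 were pre-incubated 15 min at 37 °C. The reaction was started with final 200 µM Amplex Red, 1 U/mL HRP and 1 mM p-tyramine. Resorufin fluorescence (ex 545/em 590 nm) was followed for 15 min at 37 °C, background without enzyme was subtracted, and controls received vehicle.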

SH-SY5Y [4] = experiment: Cytotoxicity against human SH-SY5Y cells at 20 uM after 24 hrs by MTT assay; format: cell-based; outline: as §1
[5] = biological target: T1, Amine oxidase [flavin-containing] B; experiment: (§3) Inhibition of human recombinant MAO-B expressed in baculovirus infected BTI-TN5B1-4 cells using p-tyramine as substrate assessed as reduction in H2O2 production at 100 uM preincubated for 15 mins followed by substrate addition measured after 15 mins by Amplex red dye based fluorescence assay; conditions: 0.25 h; outline: as §2
[6] = biological target: T1, Amine oxidase [flavin-containing] B; experiment: as §3, with “assay relative to control” for “assay”; conditions: 0.25 h

SMILES: Cc1ccc2cc(-c3ccc(Cl)nn3)c(=O)oc2c1
Ratio IC50 (Homo sapiens): > 39.8 | pIC50 [1]: 5.60 | Activity (SH-SY5Y [2]): Non-Toxic | inhibition (INH) [3]: Not Active

SMILES: COc1ccc2cc(-c3ccc(Cl)nn3)c(=O)oc2c1
Ratio IC50 (Homo sapiens): > 5.2 | pIC50 [1]: 4.72 | Activity (SH-SY5Y [2]): Non-Toxic | inhibition (INH) [3]: Not Active

SMILES: COc1ccc2oc(=O)c(-c3ccc(Cl)nn3)cc2c1
Ratio IC50 (Homo sapiens): > 11.4 | pIC50 [1]: 5.06 | Activity (SH-SY5Y [2]): Non-Toxic | inhibition (INH) [3]: Not Active

SMILES: COc1ccc2oc(=O)c(-c3ccc(OC)nn3)cc2c1
Ratio IC50 (Homo sapiens): > 9 | pIC50 [1]: 4.95 | Activity (SH-SY5Y [2]): Non-Toxic | inhibition (INH) [3]: Not Active

SMILES: Cc1ccc2cc(-c3ccc(Br)nn3)c(=O)oc2c1
Ratio IC50 (Homo sapiens): > 133 | pIC50 [1]: 6.12 | Activity (SH-SY5Y [2]): Non-Toxic | inhibition (INH) [3]: Not Active

SMILES: Cc1ccc2oc(=O)c(-c3ccc(Br)nn3)cc2c1
Ratio IC50 (Homo sapiens): > 46.3 | pIC50 [1]: 5.67 | Activity (SH-SY5Y [2]): Non-Toxic | inhibition (INH) [3]: Not Active

SMILES: COc1ccc2oc(=O)c(-c3ccc(Br)nn3)cc2c1
Ratio IC50 (Homo sapiens): > 179 | pIC50 [1]: 6.25 | Activity (SH-SY5Y [2]): Non-Toxic | inhibition (INH) [3]: Not Active

SMILES: COc1ccc2cc(-c3ccc(OC)nn3)c(=O)oc2c1
inhibition at 100 µM [6]: 45 to 50% | Activity (SH-SY5Y [2]): Non-Toxic | inhibition (INH) [3]: Not Active

SMILES: COc1ccc2cc(-c3ccc(Br)nn3)c(=O)oc2c1
Ratio IC50 (Homo sapiens): > 32.8 | pIC50 [1]: 5.52 | Activity (SH-SY5Y [2]): Non-Toxic | inhibition (INH) [3]: Not Active

SMILES: Cc1ccc2oc(=O)c(-c3ccc(Cl)nn3)cc2c1
Ratio IC50 (Homo sapiens): > 7.4 | pIC50 [1]: 4.87 | Activity (SH-SY5Y [2]): Non-Toxic | inhibition (INH) [3]: Not Active

Now from value to compound, other results behind:

pIC50 [1]: 5.27 | inhibition (INH) [3]: Not Active
SMILES: COc1ccc(-c2cc3cccc(C)c3oc2=O)nn1
Ratio IC50 (Homo sapiens): > 18.7 | Activity (SH-SY5Y [2]): Non-Toxic

inhibition (INH) [5]: Not Active | inhibition (INH) [3]: Not Active
SMILES: COc1ccc(-c2cc3cccc(OC)c3oc2=O)nn1
Activity (SH-SY5Y [4]): Toxic | Activity (SH-SY5Y [2]): Non-Toxic

pIC50 [1]: 4.52 | inhibition (INH) [3]: Not Active
SMILES: COc1cccc2cc(-c3ccc(Cl)nn3)c(=O)oc12
Ratio IC50 (Homo sapiens): > 3.3 | Activity (SH-SY5Y [2]): Non-Toxic

pIC50 [1]: 5.58 | inhibition (INH) [3]: Not Active
SMILES: Cc1cccc2cc(-c3ccc(Br)nn3)c(=O)oc12
Ratio IC50 (Homo sapiens): > 37.9 | Activity (SH-SY5Y [2]): Non-Toxic

pIC50 [1]: 4.75 | inhibition (INH) [3]: Not Active
SMILES: COc1ccc(-c2cc3cc(C)ccc3oc2=O)nn1
Ratio IC50 (Homo sapiens): > 5.7 | Activity (SH-SY5Y [2]): Non-Toxic

pIC50 [1]: 4.87 | inhibition (INH) [3]: Not Active
SMILES: COc1ccc(-c2cc3ccc(C)cc3oc2=O)nn1
Ratio IC50 (Homo sapiens): > 7.4 | Activity (SH-SY5Y [2]): Non-Toxic

pIC50 [1]: 4.64 | inhibition (INH) [3]: Not Active
SMILES: Cc1cccc2cc(-c3ccc(Cl)nn3)c(=O)oc12
Ratio IC50 (Homo sapiens): > 4.4 | Activity (SH-SY5Y [2]): Non-Toxic

pIC50 [1]: 4.89 | inhibition (INH) [3]: Not Active
SMILES: COc1cccc2cc(-c3ccc(Br)nn3)c(=O)oc12
Ratio IC50 (Homo sapiens): > 7.8 | Activity (SH-SY5Y [2]): Non-Toxic
